# In ChEMBL document CHEMBL2346496, “Discovery of new benzothiazole-based inhibitors of breakpoint cluster region-Abelson kinase including the T315I mutant” (J Med Chem, 2013):
# Columns and labels:
# [1] = cells; settings: Mus musculus, BaF3, 48 h
# [2] = cells; settings: Mus musculus, BaF3, 48 h; remark: listed apart in the source
# [3] = Stability of the compound at 37 degC at pH 6.7 after 24 hrs by UPLC method; format: physicochemical; settings: buffer, read-out: Stability
# Summary of the method: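 Stability followed by UPLC over 24 h at 37 °C, pH 6.7.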
# [4] = Aqueous solubility of the compound at pH 6.7; format: physicochemical
# [5] = system: K562; assay: cells; settings: Homo sapiens
# [6] = cells; settings: Mus musculus, BaF3, 48 h; remark: listed apart in the source
# [7] = target: Tyrosine-protein kinase ABL1 (Homo sapiens, UniProt P00519, T315I); assay: Inhibition of breakpoint cluster region-Abelson tyrosine kinase T315I mutant (unknown origin) using [gamma-33P]ATP as substrate by radiometric kinase assay
# [8] = system: BaF3; assay: Cytotoxicity against mouse BA/F3 cells transfected with Bcr-Abl T315I mutant after 48 hrs by XTT assay
# [9] = target: Proto-oncogene tyrosine-protein kinase Src (Homo sapiens) (UniProt P12931); assay: Inhibition of SRC (unknown origin) at 1 uM relative to control; values are per cent of control
# [10] = target: Hepatocyte growth factor receptor (Homo sapiens) (UniProt P08581); assay: Inhibition of MET (unknown origin) at 1 uM relative to control; values are per cent of control
# Hepatocyte growth factor receptor (Homo sapiens), sequence (P08581 whole entry): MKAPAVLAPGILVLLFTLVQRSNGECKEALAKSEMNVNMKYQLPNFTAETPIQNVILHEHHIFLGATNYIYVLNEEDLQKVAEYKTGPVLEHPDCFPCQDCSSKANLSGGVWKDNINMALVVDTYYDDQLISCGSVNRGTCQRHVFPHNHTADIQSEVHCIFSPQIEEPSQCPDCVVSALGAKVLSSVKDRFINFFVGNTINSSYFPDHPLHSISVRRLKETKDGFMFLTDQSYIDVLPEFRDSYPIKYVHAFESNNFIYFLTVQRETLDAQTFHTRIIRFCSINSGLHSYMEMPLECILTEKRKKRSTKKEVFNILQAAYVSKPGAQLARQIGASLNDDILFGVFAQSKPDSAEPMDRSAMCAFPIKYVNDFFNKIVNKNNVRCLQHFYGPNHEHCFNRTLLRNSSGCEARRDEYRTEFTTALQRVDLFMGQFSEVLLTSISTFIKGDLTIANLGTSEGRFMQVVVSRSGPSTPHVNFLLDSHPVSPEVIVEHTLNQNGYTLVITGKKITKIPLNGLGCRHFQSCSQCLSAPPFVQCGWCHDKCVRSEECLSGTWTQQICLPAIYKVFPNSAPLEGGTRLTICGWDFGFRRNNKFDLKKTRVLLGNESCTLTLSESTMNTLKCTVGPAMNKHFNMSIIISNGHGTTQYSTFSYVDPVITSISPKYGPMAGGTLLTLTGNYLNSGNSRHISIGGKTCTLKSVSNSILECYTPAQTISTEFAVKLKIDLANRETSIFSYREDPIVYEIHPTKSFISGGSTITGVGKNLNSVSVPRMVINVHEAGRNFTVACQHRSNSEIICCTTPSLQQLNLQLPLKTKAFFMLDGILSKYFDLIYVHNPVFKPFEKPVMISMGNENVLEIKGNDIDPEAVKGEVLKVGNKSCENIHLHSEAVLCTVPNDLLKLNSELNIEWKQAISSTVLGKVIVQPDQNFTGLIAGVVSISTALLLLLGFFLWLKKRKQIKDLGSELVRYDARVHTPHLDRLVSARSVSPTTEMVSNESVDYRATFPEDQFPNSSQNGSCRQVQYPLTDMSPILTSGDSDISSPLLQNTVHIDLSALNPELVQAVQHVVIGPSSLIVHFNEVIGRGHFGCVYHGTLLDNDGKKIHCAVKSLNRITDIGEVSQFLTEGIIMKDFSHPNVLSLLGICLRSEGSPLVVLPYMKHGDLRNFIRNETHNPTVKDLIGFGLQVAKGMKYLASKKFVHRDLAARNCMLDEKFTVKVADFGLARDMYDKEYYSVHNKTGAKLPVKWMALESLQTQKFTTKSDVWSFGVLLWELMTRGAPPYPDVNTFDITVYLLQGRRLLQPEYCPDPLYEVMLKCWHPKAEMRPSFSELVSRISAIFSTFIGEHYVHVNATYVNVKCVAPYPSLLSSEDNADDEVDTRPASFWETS
# [11] = target: Mast/stem cell growth factor receptor Kit (Homo sapiens) (UniProt P10721); assay: Inhibition of KIT (unknown origin) at 1 uM relative to control; values are per cent of control
# [12] = target: Focal adhesion kinase 1 (Homo sapiens) (UniProt Q05397); assay: Inhibition of FAK (unknown origin) at 1 uM relative to control; values are per cent of control
# [13] = target: Angiopoietin-1 receptor (Homo sapiens) (UniProt Q02763); assay: Inhibition of TIE2 (unknown origin) at 1 uM relative to control; values are per cent of control
# [14] = target: Ribosomal protein S6 kinase alpha-3 (Homo sapiens) (UniProt P51812); assay: Inhibition of RSK2 (unknown origin) at 1 uM relative to control; values are per cent of control
# [15] = target: Serine/threonine-protein kinase PLK3 (Homo sapiens) (UniProt Q9H4B4); assay: Inhibition of PLK3 (unknown origin) at 1 uM relative to control; values are per cent of control
# [16] = target: Serine/threonine-protein kinase pim-1 (Homo sapiens) (UniProt P11309); assay: Inhibition of PIM1 (unknown origin) at 1 uM relative to control; values are per cent of control
# [17] = target: Serine/threonine-protein kinase PLK1 (Homo sapiens) (UniProt P53350); assay: Inhibition of PLK1 (unknown origin) at 1 uM relative to control; values are per cent of control
# [18] = target: Serine/threonine-protein kinase PAK 1 (Homo sapiens) (UniProt Q13153); assay: Inhibition of PAK1 (unknown origin) at 1 uM relative to control; values are per cent of control
# [19] = target: Dual specificity mitogen-activated protein kinase kinase 2 (Homo sapiens) (UniProt P36507); assay: Inhibition of MEK2 (unknown origin) at 1 uM relative to control; values are per cent of control
# [20] = target: Dual specificity mitogen-activated protein kinase kinase 1 (Homo sapiens) (UniProt Q02750); assay: Inhibition of MEK1 (unknown origin) at 1 uM relative to control; values are per cent of control
# [21] = target: Mitogen-activated protein kinase 8 (Homo sapiens) (UniProt P45983); assay: Inhibition of JNK1 (unknown origin) at 1 uM relative to control; values are per cent of control
# [22] = target: Tyrosine-protein kinase JAK2 (Homo sapiens) (UniProt O60674); assay: Inhibition of JAK2 (unknown origin) at 1 uM relative to control; values are per cent of control
# [23] = target: Receptor-type tyrosine-protein kinase FLT3 (Homo sapiens) (UniProt P36888); assay: Inhibition of FLT3 (unknown origin) at 1 uM relative to control; values are per cent of control
# [24] = target: Mitogen-activated protein kinase 3 (Homo sapiens) (UniProt P27361); assay: Inhibition of ERK1 (unknown origin) at 1 uM relative to control; values are per cent of control
# Mitogen-activated protein kinase 3 (Homo sapiens), sequence (P27361 whole entry): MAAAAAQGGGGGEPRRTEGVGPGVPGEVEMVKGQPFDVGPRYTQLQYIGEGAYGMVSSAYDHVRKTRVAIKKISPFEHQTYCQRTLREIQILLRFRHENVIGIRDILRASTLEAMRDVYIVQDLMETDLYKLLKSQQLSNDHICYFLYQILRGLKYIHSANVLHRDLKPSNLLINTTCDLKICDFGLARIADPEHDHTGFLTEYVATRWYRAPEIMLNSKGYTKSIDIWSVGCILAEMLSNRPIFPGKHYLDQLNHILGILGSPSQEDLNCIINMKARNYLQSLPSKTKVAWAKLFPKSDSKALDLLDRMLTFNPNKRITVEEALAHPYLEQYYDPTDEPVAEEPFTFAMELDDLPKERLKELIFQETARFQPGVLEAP
# [25] = target: Epidermal growth factor receptor (Homo sapiens) (UniProt P00533); assay: Inhibition of EGFR (unknown origin) at 1 uM relative to control; values are per cent of control
# [26] = target: Cyclin-dependent kinase 2 (Homo sapiens) (UniProt P24941); assay: Inhibition of CDK2 (unknown origin) at 1 uM relative to control; values are per cent of control
# [27] = target: Serine/threonine-protein kinase B-raf (Homo sapiens) (UniProt P15056); assay: Inhibition of BRAF (unknown origin) at 1 uM relative to control; values are per cent of control
# [28] = target: RAC-alpha serine/threonine-protein kinase (Homo sapiens) (UniProt P31749); assay: Inhibition of AKT1 (unknown origin) at 1 uM relative to control; values are per cent of control
# RAC-alpha serine/threonine-protein kinase (Homo sapiens), sequence (P31749 whole entry): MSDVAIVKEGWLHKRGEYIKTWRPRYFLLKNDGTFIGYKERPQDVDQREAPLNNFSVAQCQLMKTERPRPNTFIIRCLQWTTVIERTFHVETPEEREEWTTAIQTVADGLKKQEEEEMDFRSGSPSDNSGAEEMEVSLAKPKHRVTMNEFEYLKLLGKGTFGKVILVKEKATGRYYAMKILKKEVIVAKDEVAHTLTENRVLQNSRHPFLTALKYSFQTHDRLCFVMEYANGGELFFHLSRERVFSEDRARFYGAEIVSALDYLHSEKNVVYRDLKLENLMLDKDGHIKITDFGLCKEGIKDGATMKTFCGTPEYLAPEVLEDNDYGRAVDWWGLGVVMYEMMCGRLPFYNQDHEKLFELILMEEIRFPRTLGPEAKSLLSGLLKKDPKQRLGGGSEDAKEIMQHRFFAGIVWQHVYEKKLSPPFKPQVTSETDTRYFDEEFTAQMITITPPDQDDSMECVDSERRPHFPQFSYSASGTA
# [29] = target: Rho-associated protein kinase 2 (Homo sapiens) (UniProt O75116); assay: Inhibition of ROCK2 (unknown origin) at 1 uM relative to control; values are per cent of control
# [30] = target: 3-phosphoinositide-dependent protein kinase 1 (Homo sapiens) (UniProt O15530); assay: Inhibition of PDPK1 (unknown origin) at 1 uM relative to control; values are per cent of control
# [31] = target: Insulin-like growth factor 1 receptor (Homo sapiens) (UniProt P08069); assay: Inhibition of IGF1R (unknown origin) at 1 uM relative to control; values are per cent of control
# [32] = target: Glycogen synthase kinase-3 beta (Homo sapiens) (UniProt P49841); assay: Inhibition of GSK3b (unknown origin) at 1 uM relative to control; values are per cent of control
# [33] = target: Fibroblast growth factor receptor 2 (Homo sapiens) (UniProt P21802); assay: Inhibition of FGFR2 (unknown origin) at 1 uM relative to control; values are per cent of control
# Fibroblast growth factor receptor 2 (Homo sapiens), sequence (P21802 22-821 limits assumed): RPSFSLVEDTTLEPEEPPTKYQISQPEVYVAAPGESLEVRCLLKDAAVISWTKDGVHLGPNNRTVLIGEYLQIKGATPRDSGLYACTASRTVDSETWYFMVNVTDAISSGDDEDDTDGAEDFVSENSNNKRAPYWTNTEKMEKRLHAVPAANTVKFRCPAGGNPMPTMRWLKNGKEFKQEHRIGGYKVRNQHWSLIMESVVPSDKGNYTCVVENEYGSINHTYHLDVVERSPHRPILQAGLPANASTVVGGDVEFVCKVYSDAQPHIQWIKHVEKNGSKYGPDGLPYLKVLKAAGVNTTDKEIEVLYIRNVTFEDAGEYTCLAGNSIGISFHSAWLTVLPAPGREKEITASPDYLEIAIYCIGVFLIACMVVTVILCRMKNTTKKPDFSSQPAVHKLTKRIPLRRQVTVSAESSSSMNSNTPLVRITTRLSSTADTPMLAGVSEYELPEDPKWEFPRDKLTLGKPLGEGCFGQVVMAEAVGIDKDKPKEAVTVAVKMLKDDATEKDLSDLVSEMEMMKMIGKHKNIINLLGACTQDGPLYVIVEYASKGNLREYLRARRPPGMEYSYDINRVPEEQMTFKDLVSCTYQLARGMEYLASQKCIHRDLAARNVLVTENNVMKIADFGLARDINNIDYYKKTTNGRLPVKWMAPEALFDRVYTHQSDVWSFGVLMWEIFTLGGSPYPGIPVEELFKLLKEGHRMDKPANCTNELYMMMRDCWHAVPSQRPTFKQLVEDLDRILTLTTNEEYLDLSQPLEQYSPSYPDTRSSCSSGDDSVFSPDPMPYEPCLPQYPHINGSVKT
# [34] = species on record: Homo sapiens; assay: Inhibition of CDK11 (unknown origin) at 1 uM relative to control; values are per cent of control
# [35] = target: Aurora kinase B (Homo sapiens) (UniProt Q96GD4); assay: Inhibition of AURKB (unknown origin) at 1 uM relative to control; values are per cent of control
# Aurora kinase B (Homo sapiens), sequence (Q96GD4 whole entry): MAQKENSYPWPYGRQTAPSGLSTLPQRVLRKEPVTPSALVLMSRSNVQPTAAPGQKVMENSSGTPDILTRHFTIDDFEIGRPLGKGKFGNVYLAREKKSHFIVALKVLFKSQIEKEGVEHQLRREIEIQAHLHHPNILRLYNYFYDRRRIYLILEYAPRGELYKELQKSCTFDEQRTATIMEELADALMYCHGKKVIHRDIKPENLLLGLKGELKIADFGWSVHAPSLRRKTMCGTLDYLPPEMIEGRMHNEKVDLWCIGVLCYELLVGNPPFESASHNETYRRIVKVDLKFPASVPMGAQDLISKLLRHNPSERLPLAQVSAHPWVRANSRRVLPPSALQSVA
# [36] = target: Aurora kinase A (Homo sapiens) (UniProt O14965); assay: Inhibition of AURKA (unknown origin) at 1 uM relative to control; values are per cent of control
# Aurora kinase A (Homo sapiens), sequence (O14965 whole entry): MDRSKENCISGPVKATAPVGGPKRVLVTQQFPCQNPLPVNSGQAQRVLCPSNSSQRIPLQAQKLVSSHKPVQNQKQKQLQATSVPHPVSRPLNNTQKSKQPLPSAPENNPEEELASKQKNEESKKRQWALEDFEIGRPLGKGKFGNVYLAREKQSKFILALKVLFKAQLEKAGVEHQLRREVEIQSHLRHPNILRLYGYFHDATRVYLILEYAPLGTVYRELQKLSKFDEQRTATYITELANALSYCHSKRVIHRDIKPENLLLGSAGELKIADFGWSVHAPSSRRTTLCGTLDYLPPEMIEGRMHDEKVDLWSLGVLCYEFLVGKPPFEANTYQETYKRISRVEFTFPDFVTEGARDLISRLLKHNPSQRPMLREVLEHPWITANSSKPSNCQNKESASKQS
# [37] = target: Vascular endothelial growth factor receptor 2 (Homo sapiens) (UniProt P35968); assay: Inhibition of VEGFR2 (unknown origin) at 1 uM relative to control; values are per cent of control
# [38] = target: Phosphatidylinositol 4,5-bisphosphate 3-kinase catalytic subunit alpha isoform (Homo sapiens) (UniProt P42336); assay: Inhibition of PI3KCA (unknown origin) at 1 uM relative to control; values are per cent of control
# Phosphatidylinositol 4,5-bisphosphate 3-kinase catalytic subunit alpha isoform (Homo sapiens), sequence (P42336 whole entry, canonical isoform): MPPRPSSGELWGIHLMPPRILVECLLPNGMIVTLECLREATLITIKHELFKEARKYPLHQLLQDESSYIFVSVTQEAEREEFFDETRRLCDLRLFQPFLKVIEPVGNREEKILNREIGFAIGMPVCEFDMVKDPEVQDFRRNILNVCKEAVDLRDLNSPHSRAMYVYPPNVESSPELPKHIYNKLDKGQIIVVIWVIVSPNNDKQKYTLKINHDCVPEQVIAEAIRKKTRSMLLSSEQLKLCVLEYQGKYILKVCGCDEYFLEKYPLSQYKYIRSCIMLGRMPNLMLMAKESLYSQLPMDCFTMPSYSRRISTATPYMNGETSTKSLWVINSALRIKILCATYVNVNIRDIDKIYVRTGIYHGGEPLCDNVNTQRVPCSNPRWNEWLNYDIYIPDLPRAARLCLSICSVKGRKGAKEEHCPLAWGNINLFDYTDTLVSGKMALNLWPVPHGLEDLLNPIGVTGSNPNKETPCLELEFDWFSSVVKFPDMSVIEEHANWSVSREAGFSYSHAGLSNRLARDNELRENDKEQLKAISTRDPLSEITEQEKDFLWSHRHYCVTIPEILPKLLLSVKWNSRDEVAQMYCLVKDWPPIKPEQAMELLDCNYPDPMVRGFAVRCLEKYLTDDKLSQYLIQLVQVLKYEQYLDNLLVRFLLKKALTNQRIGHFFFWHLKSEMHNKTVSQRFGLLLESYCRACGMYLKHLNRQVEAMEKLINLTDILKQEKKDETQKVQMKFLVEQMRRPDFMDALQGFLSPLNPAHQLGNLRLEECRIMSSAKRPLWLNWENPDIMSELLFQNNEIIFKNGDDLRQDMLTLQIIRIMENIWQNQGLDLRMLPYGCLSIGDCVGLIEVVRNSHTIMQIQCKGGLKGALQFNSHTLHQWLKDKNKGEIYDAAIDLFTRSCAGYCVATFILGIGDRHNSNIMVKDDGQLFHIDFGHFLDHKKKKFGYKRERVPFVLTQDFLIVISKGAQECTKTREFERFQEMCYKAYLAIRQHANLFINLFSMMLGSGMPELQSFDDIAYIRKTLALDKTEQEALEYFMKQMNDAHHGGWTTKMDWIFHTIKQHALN
# [39] = target: cAMP-dependent protein kinase catalytic subunit alpha (Homo sapiens) (UniProt P17612); assay: Inhibition of PKAC-a (unknown origin) at 1 uM relative to control; values are per cent of control
# [40] = target: Platelet-derived growth factor receptor beta (Homo sapiens) (UniProt P09619); assay: Inhibition of PDGFRB (unknown origin) at 1 uM relative to control; values are per cent of control
# [41] = target: Platelet-derived growth factor receptor alpha (Homo sapiens) (UniProt P16234); assay: Inhibition of PDGFRA (unknown origin) at 1 uM relative to control; values are per cent of control
# [42] = target: Mitogen-activated protein kinase 14 (Homo sapiens) (UniProt Q16539); assay: Inhibition of P38alpha (unknown origin) at 1 uM relative to control; values are per cent of control
# [43] = target: Inhibitor of nuclear factor kappa-B kinase subunit alpha (Homo sapiens) (UniProt O15111); assay: Inhibition of IKK alpha (unknown origin) at 1 uM relative to control; values are per cent of control
# [44] = system: Tyrosine-protein kinase ABL1 (Homo sapiens), P00519 [T315I]; assay: Inhibition of breakpoint cluster region-Abelson tyrosine kinase T315I mutant (unknown origin) at 1 uM relative to control; values are per cent of control
# [45] = species on record: Homo sapiens; assay: Inhibition of phosphorylated breakpoint cluster region-Abelson tyrosine kinase (unknown origin) at 1 uM relative to control; values are per cent of control
# [46] = system: Tyrosine-protein kinase ABL1 (Homo sapiens), P00519 [E255K]; assay: Inhibition of phosphorylated breakpoint cluster region-Abelson tyrosine kinase E255K mutant (unknown origin) at 1 uM relative to control; values are per cent of control
compound,measurement,setting,value
CCOc1ccccc1-c1ccc2nc(NC(=O)NCCN3CCNCC3)sc2c1,IC50,[1],110 nM
same,IC50,[2],870 nM
CCOc1ccccc1-c1ccc2nc(NC(=O)NCCO)sc2c1,IC50,[1],180 nM
same,IC50,[2],1350 nM
CCc1ccccc1-c1ccc2nc(NC(=O)NCCN(C)C)sc2c1,IC50,[1],310 nM
same,IC50,[2],410 nM
COc1ccccc1-c1ccc2nc(NC(=O)NCCCO)sc2c1,IC50,[1],82 nM
same,IC50,[2],290 nM
COc1ccccc1-c1ccc2nc(NC(=O)NCCN3CCN(C)CC3)sc2c1,remaining at 24 h,[3],99.7%
same,solubility,[4],2240 µg/mL
same,IC50,[5],420 nM
same,IC50,[6],> 10000 nM
same,IC50,[1],46 nM
same,IC50,[2],78 nM
COC(=O)Nc1nc2ccc(C(=O)c3cccs3)cc2[nH]1 [NOCODAZOLE],IC50,[7],640 nM
COc1ccccc1-c1ccc2nc(NC(=O)NCCN3CCOCC3)sc2c1,IC50,[1],100 nM
same,IC50,[2],290 nM
same,inhibition,[8],Dose-dependent effect
CCc1ccccc1-c1ccc2nc(NC(=O)NCCN3CCOCC3)sc2c1,IC50,[1],280 nM
same,IC50,[2],1440 nM
CCNC(=O)Nc1nc2ccc(C(=O)Nc3ccncc3)cc2[nH]1,IC50,[7],> 100000 nM
Cc1ccc(NC(=O)c2ccc(CN3CCN(C)CC3)cc2)cc1Nc1nccc(-c2cccnc2)n1 [IMATINIB],IC50,[5],170 nM
same,IC50,[6],> 10000 nM
same,IC50,[1],92 nM
same,IC50,[2],4790 nM
CCOc1ccccc1-c1ccc2nc(NC(=O)NCCN3CCOCC3)sc2c1,IC50,[1],210 nM
same,IC50,[2],1090 nM
CCOc1ccccc1-c1ccc2nc(NC(=O)NCCCO)sc2c1,IC50,[1],120 nM
same,IC50,[2],560 nM
CCNC(=O)Nc1nc2ccc(-c3ccccc3OC)cc2s1,remaining at 24 h,[3],100%
same,solubility,[4],0.0227 µg/mL
same,IC50,[7],0.11 nM
same,IC50,[1],3570 nM
same,IC50,[2],2140 nM
same,residual activity,[9],72%
same,residual activity,[10],100%
same,residual activity,[11],79%
same,residual activity,[12],100%
same,residual activity,[13],100%
same,residual activity,[14],58%
same,residual activity,[15],87%
same,residual activity,[16],100%
same,residual activity,[17],100%
same,residual activity,[18],93%
same,residual activity,[19],100%
same,residual activity,[20],100%
same,residual activity,[21],100%
same,residual activity,[22],100%
same,residual activity,[23],94%
same,residual activity,[24],100%
same,residual activity,[25],100%
same,residual activity,[26],100%
same,residual activity,[27],100%
same,residual activity,[28],67%
same,residual activity,[29],100%
same,residual activity,[30],67%
same,residual activity,[31],100%
same,residual activity,[32],100%
same,residual activity,[33],100%
same,residual activity,[34],100%
same,residual activity,[35],100%
same,residual activity,[36],100%
same,residual activity,[37],98%
same,residual activity,[38],100%
same,residual activity,[39],100%
same,residual activity,[40],16%
same,residual activity,[41],79%
same,residual activity,[42],100%
same,residual activity,[43],100%
same,residual activity,[44],4.5%
same,residual activity,[45],5%
same,residual activity,[46],4.5%
CCNC(=O)Nc1nc2ccc(C(=O)N3CCN(C)CC3)cc2[nH]1,IC50,[7],> 100000 nM
COc1ccccc1-c1ccc2nc(NC(=O)NCCO)sc2c1,remaining at 24 h,[3],100%
same,solubility,[4],7.49 µg/mL
same,IC50,[5],120 nM
same,IC50,[6],> 10000 nM
same,IC50,[1],89 nM
same,IC50,[2],140 nM
